According to publication PMC7610535 (Nature chemical biology, 2020):
Numbering of substitutions follows the chain as printed.

Assays:
AURORA-B = AURORA-B (Homo sapiens, UniProt Q96GD4); test: AURORA-B-NanoLuc target engagement assay; type: binding; conditions: AURORA-B EC50 (µM), HEK293 cells, energy transfer probe, 2 hours, mean ± s.e.m, n = 2
AURORA-A [1] = target: T1, AURORA-A (Homo sapiens, UniProt O14965); test: Immunoblot of AURORA-A in compound-treated MV4-11 cells; type: cell-based; conditions: 6 hours
T1 sequence (O14965 1-403): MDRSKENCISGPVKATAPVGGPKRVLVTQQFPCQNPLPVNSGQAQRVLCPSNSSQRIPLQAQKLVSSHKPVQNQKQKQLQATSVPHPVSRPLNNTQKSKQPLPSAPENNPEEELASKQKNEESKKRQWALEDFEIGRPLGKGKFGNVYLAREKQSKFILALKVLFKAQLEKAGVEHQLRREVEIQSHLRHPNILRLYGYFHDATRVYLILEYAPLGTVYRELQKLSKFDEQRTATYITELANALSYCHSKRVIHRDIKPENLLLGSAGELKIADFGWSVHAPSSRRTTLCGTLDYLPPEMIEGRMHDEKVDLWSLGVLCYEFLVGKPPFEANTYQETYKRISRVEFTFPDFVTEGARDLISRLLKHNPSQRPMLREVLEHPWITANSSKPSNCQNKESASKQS

AURORA-A [2] = target: T1, AURORA-A; test: HiBiT assay: AURORA-A levels based on luciferase measurements in MV4-11 cells; type: cell-based
How it was run: (§1)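 HiBiT-tagged wild-type or mutant AURORA-A was expressed stably in MV4-11 cells (infected twice, 24 h apart, selected 72 h after infection). Cells were exposed to serial dilutions of the test compound for 6 h and lysed with lytic detection reagent containing the LgBiT fragment. Luminescence was then read. DC50 and DCmax were derived from the concentration–response data.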

AURORA-A mRNA = test: Quantitative real-time PCR of AURORA-A mRNA in MV4-11 cells; type: cell-based, human; conditions: 0.1 µM
How it was run: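 MV4-11 cells were exposed for 6 h, and RNA and protein were isolated in parallel. AURORA-A mRNA was measured by RT-qPCR and normalised to DMSO-treated control cells; bars are means of technical replicates.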

AURORA-A [3] = target: T1, AURORA-A; test: Immunoblot of AURORA-A in U2OS, HLE and IMR5 cells; type: cell-based; conditions: HLE and IMR5 cell lines
How it was run: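 U2OS and HLE cells were exposed to a range of concentrations for 6 h. IMR5 cells were exposed for 6 h, or at 1 µM alongside siRNA knockdown of AURORA-A/B. Lysis was in RIPA buffer for 20 min at 4 °C, and protein was quantified by BCA. Samples were separated by Bis-Tris PAGE, blotted onto PVDF, blocked in 5% milk/TBS-T and probed overnight at 4 °C.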

[4] = target: AURORA-A-CEREBLON complex (Homo sapiens, UniProt O14965+Q96SW2); test: HA immunoprecipitation of AURORA-A, co-precipitated CEREBLON; type: binding; conditions: MV4-11 cell extracts, 0.5 µM degrader
Sequence of AURORA-A-CEREBLON complex (Q96SW2 whole entry, one chain of several): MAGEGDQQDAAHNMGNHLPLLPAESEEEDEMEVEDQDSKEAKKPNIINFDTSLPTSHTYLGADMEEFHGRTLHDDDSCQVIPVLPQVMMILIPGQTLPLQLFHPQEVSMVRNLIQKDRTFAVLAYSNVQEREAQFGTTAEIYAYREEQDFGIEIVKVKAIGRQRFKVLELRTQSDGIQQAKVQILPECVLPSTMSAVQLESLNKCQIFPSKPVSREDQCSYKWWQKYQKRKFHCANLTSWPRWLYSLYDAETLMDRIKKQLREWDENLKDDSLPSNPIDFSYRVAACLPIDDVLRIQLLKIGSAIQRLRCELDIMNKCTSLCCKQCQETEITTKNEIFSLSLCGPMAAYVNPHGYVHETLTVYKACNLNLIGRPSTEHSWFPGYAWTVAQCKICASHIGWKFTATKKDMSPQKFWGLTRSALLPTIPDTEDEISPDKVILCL
Sequence of AURORA-A-CEREBLON complex (Q16531 whole entry partner, one chain of several): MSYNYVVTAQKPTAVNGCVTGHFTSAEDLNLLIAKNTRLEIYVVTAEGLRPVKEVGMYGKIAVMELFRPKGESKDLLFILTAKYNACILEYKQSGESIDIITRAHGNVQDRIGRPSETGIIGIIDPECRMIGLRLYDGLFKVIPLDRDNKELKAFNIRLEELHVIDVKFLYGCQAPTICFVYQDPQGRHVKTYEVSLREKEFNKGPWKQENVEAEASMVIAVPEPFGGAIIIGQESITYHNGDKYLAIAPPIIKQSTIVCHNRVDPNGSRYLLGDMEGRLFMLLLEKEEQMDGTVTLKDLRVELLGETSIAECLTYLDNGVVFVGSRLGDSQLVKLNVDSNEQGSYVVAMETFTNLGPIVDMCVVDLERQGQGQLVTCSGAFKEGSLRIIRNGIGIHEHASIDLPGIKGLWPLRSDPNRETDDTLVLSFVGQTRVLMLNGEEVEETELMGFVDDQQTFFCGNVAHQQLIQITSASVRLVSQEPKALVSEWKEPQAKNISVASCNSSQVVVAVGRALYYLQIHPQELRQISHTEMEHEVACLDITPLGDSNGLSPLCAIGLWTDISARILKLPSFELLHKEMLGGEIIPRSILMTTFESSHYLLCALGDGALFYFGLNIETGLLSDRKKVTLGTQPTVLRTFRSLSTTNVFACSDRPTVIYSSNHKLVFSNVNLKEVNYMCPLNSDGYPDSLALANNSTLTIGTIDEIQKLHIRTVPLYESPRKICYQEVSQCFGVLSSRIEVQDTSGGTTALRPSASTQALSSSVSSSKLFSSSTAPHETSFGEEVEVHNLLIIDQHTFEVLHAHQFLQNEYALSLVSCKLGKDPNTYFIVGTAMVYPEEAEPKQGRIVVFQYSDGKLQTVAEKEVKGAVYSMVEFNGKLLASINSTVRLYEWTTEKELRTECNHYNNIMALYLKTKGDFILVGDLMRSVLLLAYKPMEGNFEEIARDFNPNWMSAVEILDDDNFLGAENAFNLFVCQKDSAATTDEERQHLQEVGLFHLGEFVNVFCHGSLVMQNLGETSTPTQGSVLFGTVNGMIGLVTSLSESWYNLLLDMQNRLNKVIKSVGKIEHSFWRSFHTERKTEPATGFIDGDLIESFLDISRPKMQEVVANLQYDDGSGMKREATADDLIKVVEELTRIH

[5] = alamarBlue cell viability assay, MV4-11 cells; type: cell-based; conditions: human
How it was run: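 MV4-11 cells (6 x10^3 per well) were exposed for various times, with compound refreshed every 24 h. Viability was read with alamarBlue HS reagent as fluorescence (excitation 550 nm, emission 600 nm).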

MV4-11 cells = test: Annexin/PI flow cytometry, MV4-11 cells; type: cell-based, human; conditions: 0.5 µM, 72 hours
How it was run: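 MV4-11 cells were collected together with their culture medium, washed in ice-cold PBS and stained with Annexin V/Pacific Blue in HEPES/NaCl/CaCl2 binding buffer for 15 min at room temperature in the dark. Propidium iodide in buffer was added before flow cytometry. Early (annexin+, PI−) and late (annexin+, PI+) apoptotic cells were counted over 50,000 events.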

AURORA-A^P191W = target: T2, AURORA-A^P191W (Homo sapiens, UniProt O14965, P191W); test: HiBiT assay of AURORA-A^P191W in MV4-11 cells; type: cell-based; conditions: 6 hours
T2 sequence (O14965 1-403 P191W): T1 sequence (O14965 1-403) with P191W
How it was run: as §1

AURORA-A^D274N = target: T3, AURORA-A^D274N (Homo sapiens, UniProt O14965, D274N); test: Immunoblot of HA-tagged kinase-dead AURORA-A^D274N; type: cell-based; conditions: 1 µM, 18 hours
T3 sequence (O14965 1-403 D274N): T1 sequence (O14965 1-403) with D274N

AURORA-A^K162R = AURORA-A^K162R (Homo sapiens, UniProt O14965+Q96SW2, I57V/K162R); test: Immunoblot of HA-tagged kinase-dead AURORA-A^K162R; type: cell-based; conditions: 1 µM, 18 hours
Sequence of AURORA-A^K162R (O14965 whole entry I57V/K162R): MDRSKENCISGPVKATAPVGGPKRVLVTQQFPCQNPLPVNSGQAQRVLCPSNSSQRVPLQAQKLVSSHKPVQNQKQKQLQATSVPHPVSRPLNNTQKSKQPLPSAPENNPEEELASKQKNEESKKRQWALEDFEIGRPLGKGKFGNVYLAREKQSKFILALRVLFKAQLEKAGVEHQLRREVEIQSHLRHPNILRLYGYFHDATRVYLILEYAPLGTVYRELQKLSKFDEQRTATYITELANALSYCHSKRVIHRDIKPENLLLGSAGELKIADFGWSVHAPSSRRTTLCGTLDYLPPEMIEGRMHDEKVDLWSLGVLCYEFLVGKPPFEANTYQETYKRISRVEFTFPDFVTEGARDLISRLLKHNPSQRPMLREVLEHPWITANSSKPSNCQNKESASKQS
Sequence of AURORA-A^K162R (Q96SW2 whole entry): as the sequence (Q96SW2 whole entry, one chain of several) above
Sequence of AURORA-A^K162R (Q16531 whole entry partner): as the sequence (Q16531 whole entry partner, one chain of several) above

[6] = target: AURORA-B^R160L,E162T,K165R (Homo sapiens, UniProt Q96GD4, E161T/K164R/R159L); test: Immunoblot of HA-tagged AURORA-B swap mutant x3 in MV4-11 cells; type: cell-based; conditions: 6 hours
Sequence of AURORA-B^R160L,E162T,K165R (Q96GD4 1-345 isoform Q96GD4-5 R160L/E162T/K165R): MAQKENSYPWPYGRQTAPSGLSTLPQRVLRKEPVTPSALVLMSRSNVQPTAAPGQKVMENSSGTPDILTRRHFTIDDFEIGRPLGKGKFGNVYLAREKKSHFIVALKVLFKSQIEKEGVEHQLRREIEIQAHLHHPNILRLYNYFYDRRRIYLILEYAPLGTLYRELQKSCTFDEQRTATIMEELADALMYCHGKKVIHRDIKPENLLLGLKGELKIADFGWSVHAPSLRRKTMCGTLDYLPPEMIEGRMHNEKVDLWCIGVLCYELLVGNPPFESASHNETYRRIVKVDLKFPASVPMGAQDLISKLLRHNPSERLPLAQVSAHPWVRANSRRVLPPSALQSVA

Sequence of AURORA-B (Q96GD4 whole entry): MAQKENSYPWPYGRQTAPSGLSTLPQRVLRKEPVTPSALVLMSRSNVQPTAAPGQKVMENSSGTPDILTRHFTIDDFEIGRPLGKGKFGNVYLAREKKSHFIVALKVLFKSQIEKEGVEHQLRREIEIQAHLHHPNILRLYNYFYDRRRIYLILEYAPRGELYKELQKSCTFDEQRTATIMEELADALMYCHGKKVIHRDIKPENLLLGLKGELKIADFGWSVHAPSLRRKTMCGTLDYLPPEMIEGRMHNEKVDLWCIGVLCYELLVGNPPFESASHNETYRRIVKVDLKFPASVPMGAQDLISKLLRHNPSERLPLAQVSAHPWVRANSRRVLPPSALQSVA

EC50 (AURORA-B): 1.4 µM | reduction of AURORA-A levels (in words) (AURORA-A [1]; 10 nM): reduced AURORA-A levels modestly | reduction of AURORA-A levels (in words) (AURORA-A [1]; 100 nM and 1 µM): substantial degradation | degrader activity on co-incubation with alisertib or thalidomide (AURORA-A [1]): abolished its degrader activity | depletion of AURORA-A under proteasomal inhibition by MG132 (AURORA-A [1]; MG132 10 µM): completely blocked | depletion of AURORA-A under inhibition of cullin neddylation by MLN4924 (AURORA-A [1]; MLN4924 3 µM): completely blocked | concentration of maximal depletion of AURORA-A (DCmax) (AURORA-A [2]; HiBiT-AURORA-A, 6 hours): 300 nM | concentrations ineffective in depleting AURORA-A (Hook effect) (AURORA-A [2]; immunoblot and luminescence assays): ≥ 10 µM | AURORA-A depletion (in words) (AURORA-A [3]): rapid AURORA-A depletion in all cases | CEREBLON co-precipitation with HA-tagged AURORA-A [4]: efficient CEREBLON co-precipitation | JB170-mediated depletion of AURORA-A^P191W (AURORA-A^P191W): abolished JB170-mediated depletion | JB170-mediated degradation of AURORA-B^R160L,E162T,K165R with respect to AURORA-A [6]: strongly attenuated
Structure (SMILES): COc1cc(Nc2ncc3c(n2)-c2ccc(Cl)cc2C(c2c(F)cccc2OC)=NC3)ccc1C(=O)NCCOCCOCCNC(=O)COc1cccc2c1C(=O)N(C1CCC(=O)NC1=O)C2=O (centres unmarked) [JB170]
AURORA-A mRNA levels (AURORA-A mRNA): not reduced | viability at 72 h, 1 µM [5]: 32% | annexin-positive cells (MV4-11 cells): 56% | depletion of AURORA-A^D274N (AURORA-A^D274N): depleted by JB170 to a similar degree as the unmutated protein | depletion of AURORA-A^K162R (AURORA-A^K162R): depleted by JB170 to a similar degree as the unmutated protein
